Drawing on ChEMBL document CHEMBL3286213, “Exploration of the dihydropyrimidine scaffold for the development of new potential anti-inflammatory agents blocking prostaglandin E₂ synthase-1 enzyme (mPGES-1)” (Eur J Med Chem, 2014), this text covers Retention_time, inhibition and IC50 for eight compounds.

Series [1] in a line: Retention time of the compound by RP-HPLC analysis. The format is physicochemical. The procedure, abridged:
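RP-HPLC with eluent A 0.1% TFA in water and eluent B 0.1% TFA in CH3CN, detection at 280 nm.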

In series [2] the target is T1, Prostaglandin E synthase (Homo sapiens) (UniProt O14684).
T1 sequence (whole entry): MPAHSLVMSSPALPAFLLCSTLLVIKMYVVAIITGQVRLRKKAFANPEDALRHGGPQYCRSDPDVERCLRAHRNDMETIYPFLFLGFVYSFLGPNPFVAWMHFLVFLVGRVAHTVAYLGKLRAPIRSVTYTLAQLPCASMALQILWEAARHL
The series can be described thus: Inhibition of mPGES-1 in interleukin-1 beta-stimulated human A549 cell microsomes assessed as reduction in PGE2 production using PGH2 as substrate at <10 uM treated for 15 mins prior to substrate addition measured after 1 min by RP-HPLC analysis. In short, it runs like this: (§1)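 Diluted in 0.1 M potassium phosphate pH 7.4 with 2.5 mM GSH. Compound or vehicle 15 min at 4 °C, then PGH2 added, 1 min. Stopped with FeCl2/citric acid plus 11β-PGE2 internal standard. PGE2 by SPE and RP-HPLC. Mean ± SE.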

In another series the target is T2, Prostaglandin E synthase (Homo sapiens, UniProt O14684).
T2 sequence (O14684 whole entry): T1 sequence (whole entry)
The series can be described thus: Inhibition of mPGES-1 in interleukin-1 beta-stimulated human A549 cell microsomes assessed as reduction in PGE2 production using PGH2 as substrate treated for 15 mins prior to substrate addition measured after 1 min by RP-HPLC analysis. The procedure, abridged: as §1

The target in series [3] is T1, Prostaglandin E synthase (Homo sapiens). The series can be described thus: Inhibition of mPGES-1 in interleukin-1 beta-stimulated human A549 cell microsomes assessed as reduction in PGE2 production using PGH2 as substrate at 10 uM treated for 15 mins prior to substrate addition measured after 1 min by RP-HPLC analysis. The procedure, abridged:
as §1

Molecules are shown by their SMILES. pIC50: −log10 of the molar value. Calls of active or inactive are those of the source. The calls are words filed in the database; no cut-off is given here.

For orientation: inhibition means the share of the control response that was lost under treatment. On to `CCOC(=O)C1=C(C(=O)c2ccc(OC)cc2)C(c2cccc(C=O)c2)NC(=O)N1` (configuration not stated), for which the Retention_time in series [1] came out at 24.7 min. Moreover, the inhibition result in series [2] was “inactive”.

What is called pIC50 is the negative decadic logarithm of the IC50, by convention in mol/L. Consider `CCOC(=O)C1=C(C(=O)c2ccc(OC)cc2)[C@H](c2ccc(-c3cccc(C(F)(F)F)c3)o2)NC(=O)N1C`, for which the Retention_time in series [1] is recorded as 30.3 min. Besides, the negative-log IC50 (pIC50) on Prostaglandin E synthase was 5.12.

In the case of `CCOC(=O)C1=C(C(=O)c2ccc(OC)cc2)[C@H](c2coc3c(Br)cc(Br)cc3c2=O)NC(=O)N1`, in series [1], the Retention_time turned out to be 26.4 min. In series [2], the inhibition result is “inactive”.

`CCOC(=O)C1=C(C(=O)c2ccc(OC)cc2)[C@H](c2ccc(-c3cccc(C(F)(F)F)c3)o2)NC(=O)N1`: the Retention_time in series [1] amounted to 34.2 min. Also, the negative-log IC50 (pIC50) at Prostaglandin E synthase is 5.38.

In series [1], `CCOC(=O)C1=C(C(=O)c2ccc(OC)cc2)[C@H](c2cccc(-c3ccc(C#N)cc3)n2)NC(=O)N1` returned a Retention_time of 20.8 min. Also, the inhibition entry in series [2] was “inactive”.

For `CCOC(=O)C1=C(C)N(C)C(=O)NC1c1ccc(-c2cccc(C(F)(F)F)c2)o1` (configuration not stated), the Retention_time in series [1] worked out at 26.7 min. In series [2], the inhibition entry is “inactive”.

Compound `CCOC(=O)C1=C(C(=O)c2ccc(OC)cc2)C(c2cccc(OCC)c2)NC(=O)N1` (configuration not stated) registered a Retention_time in series [1] of 22.9 min. Also, the inhibition result in series [2] was “inactive”.

The compound `CCOC(=O)C1=C(C(=O)c2ccc(OC)cc2)C(c2ccc(-c3cccc(C(F)(F)F)c3)o2)NC(=S)N1` (configuration not stated) registered a Retention_time in series [1] of 32.3 min. The pIC50 at Prostaglandin E synthase was below 4.52. Moreover, the inhibition in series [3] is 37%.
